Experimental data reported in article PMC7330163 (Pharmacology Research & Perspectives, 2020).

How the values were obtained:
[1] = Single-dose intravenous pharmacokinetics in rat; type: in vivo, Sprague-Dawley rat; details: for AUC / Vd / clearance / half-life: Sprague-Dawley, plasma, iv
CYP2C9 = test: Induction of P450 mRNA in human hepatocytes; type: cell-based; details: up to 10 µmol/L
Procedure, shortened: (§1)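 Three human hepatocyte batches were cultured as monolayers and treated for 48–89 h with test compound, diluted 1000-fold from DMSO stock, or vehicle. Medium with fresh drug renewed every 24 h; rifampicin and omeprazole served as positive controls. CYP mRNA then measured.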

Cyp3a1 [2] = test: Taqman mRNA upregulation in rat liver, 4-week toxicity study; type: in vivo, Sprague-Dawley rat
Procedure, shortened: (§2)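 Livers came from satellite-group rats of both sexes (n = 5–6) in the 4-week study, dosed once daily at 0, 50, 150, 450 or 1500 mg/kg in modified gelatine. Transcripts quantified by comparative Ct, normalised to 18S and to vehicle-treated controls; fold change = 2−ΔΔCT.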

Cyp2c12 = test: Taqman mRNA upregulation in rat liver; type: in vivo, Sprague-Dawley rat; details: either sex
CYP3A4 [3] = test: Induction of P450 mRNA in human hepatocytes; type: cell-based; details: 10 µmol/L
Procedure, shortened: as §1

Cyp2c13 = test: Taqman mRNA upregulation in rat liver; type: in vivo, Sprague-Dawley rat; details: male-specific
[4] = Toxicokinetics of the 4-week toxicity study in rat; type: in vivo, Sprague-Dawley rat; details: for AUC0‐24 h (day 8/28): day 28
Cyp3a1 [5] = test: Taqman mRNA upregulation in rat liver, 8-day mechanistic follow-up study; type: in vivo, Sprague-Dawley rat; details: male rats, 8-day follow-up study, relative to vehicle control
Procedure, shortened: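 Male Sprague-Dawley rats (n = 4) were given 0, 5, 15 or 50 mg/kg daily for 8 days as a suspension in modified gelatine. Liver transcripts were normalised to 18S and to vehicle-treated rats by the ΔΔCT method; fold = 2−ΔΔCT.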

total P450 = test: Total P450 concentration in liver microsomes of the 4-week rat toxicity study; type: in vivo, Sprague-Dawley rat; details: 4 weeks
Procedure, shortened: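 Microsomes were made from pooled liver (1.5–2 g per dose group) of 4-week toxicity studies, including vehicle controls. Tissue homogenised in ice-cold 50 mmol/L Tris-HCl pH 7.4 with 250 mmol/L sucrose, spun at 9000 g then 100 000 g (4°C), and the pellet washed in 100 mmol/L pyrophosphate pH 7.25 with 1 mmol/L EDTA. Total P450 by carbon monoxide spectrophotometric assay.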

[6] = biological target: T1, human pregnane X receptor (Homo sapiens, UniProt O75469); test: PXR reporter-gene assay in green monkey kidney CV-1 cells; type: cell-based
T1 sequence (O75469 1-434): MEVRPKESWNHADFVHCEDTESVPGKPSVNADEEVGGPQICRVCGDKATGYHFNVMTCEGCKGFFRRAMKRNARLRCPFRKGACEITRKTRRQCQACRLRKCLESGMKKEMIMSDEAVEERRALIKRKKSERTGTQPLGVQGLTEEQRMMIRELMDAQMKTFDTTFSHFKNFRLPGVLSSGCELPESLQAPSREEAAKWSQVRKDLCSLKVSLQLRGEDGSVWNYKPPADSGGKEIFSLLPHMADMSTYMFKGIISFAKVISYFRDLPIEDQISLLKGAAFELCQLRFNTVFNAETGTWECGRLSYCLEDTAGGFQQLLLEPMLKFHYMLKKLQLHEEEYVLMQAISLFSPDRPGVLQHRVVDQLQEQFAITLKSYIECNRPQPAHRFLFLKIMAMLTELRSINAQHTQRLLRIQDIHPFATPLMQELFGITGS
Procedure, shortened: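 CV-1 cells were grown 3 days in DMEM/F12 with charcoal-treated FBS, then seeded at 25 000/well and lipofected with hPXR expression vector (0.1 ng), CYP3A4-luciferase reporter (20 ng) and β-galactosidase vector (60 ng). After 24 h, cells were treated 24 h in triplicate with 0.03–30 µmol/L test compound or rifampicin in delipidated charcoal-treated FBS medium. Luciferase normalised to β-galactosidase, expressed as fold over DMSO.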

CYP3A4 [7] = test: Induction of P450 enzyme activity in human hepatocytes; type: cell-based; details: up to 10 µmol/L
Procedure, shortened: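 Three batches of human hepatocyte monolayers were exposed for 48–89 h to test compound (DMSO stock diluted 1000-fold), with medium and fresh drug or vehicle renewed every 24 h; rifampicin and omeprazole as positive controls. Cells then washed with MEM, held 10 min at 37°C, and incubated with 200 µmol/L nifedipine for 2 h at 37°C, 5% CO2, as CYP3A4 activity marker.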

Cyp3a2 = test: Taqman mRNA upregulation in rat liver, 4-week toxicity study; type: in vivo, Sprague-Dawley rat; details: male rats, 4-week study
Procedure, shortened: as §2

T 1/2 ([1]; F, 0.3 mg/kg single iv, geometric mean (range)): 8.9 (6.6‐12) h
AUC ([1]; female, 0.3 mg/kg): 2990 ng·h/mL
Vd ([1]; female, 0.3 mg/kg): 1.4 L/kg
clearance ([1]; female, 0.3 mg/kg): 2 mL/min/kg
half-life ([1]; female, 0.3 mg/kg): 8.9 h
AUC ([1]; male, 0.1 mg/kg): 270 ng·h/mL
Vd ([1]; male, 0.1 mg/kg): 1.6 L/kg
clearance ([1]; male, 0.1 mg/kg): 6.5 mL/min/kg
half-life ([1]; male, 0.1 mg/kg): 3.8 h
AUC ([1]; male, 0.3 mg/kg): 610 ng·h/mL
Vd ([1]; male, 0.3 mg/kg): 1.2 L/kg
clearance ([1]; male, 0.3 mg/kg): 8.2 mL/min/kg
half-life ([1]; male, 0.3 mg/kg): 1.9 h
CL in female rats as percent of the value in male animals ([1]; single iv): 25%
change in CYP2C9 mRNA expression (CYP2C9): No change
Induction of Cyp2c12 mRNA (Cyp2c12): No induction
increase in CYP3A4 mRNA vs DMSO control (CYP3A4 [3]): about 11 fold
Induction of Cyp2c13 mRNA (Cyp2c13): No induction
Upregulation of Cyp3a1 mRNA (Cyp3a1 [5]; 5 mg/kg daily): 1.66 ± 0.75
Upregulation of Cyp3a1 mRNA (Cyp3a1 [5]; 15 mg/kg daily): 2.53 ± 2.02
Upregulation of Cyp3a1 mRNA (Cyp3a1 [5]; 50 mg/kg daily): 6.04 ± 3.00
EC50 [6]: 1200 nM
increase in CYP3A4 enzyme activity (CYP3A4 [7]): fivefold
Structure (SMILES): CCCNS(=O)(=O)Nc1ncnc(OCCOc2ncc(Br)cn2)c1-c1ccc(Br)cc1 [macitentan]
Upregulation of Cyp3a1 mRNA (Cyp3a1 [2]; female rats, 50 mg/kg daily, 4-week study, relative to vehicle control): 12.1 ± 4.4
Upregulation of Cyp3a1 mRNA (Cyp3a1 [2]; female rats, 150 mg/kg daily, 4-week study, relative to vehicle control): 38.3 ± 10.7
Upregulation of Cyp3a1 mRNA (Cyp3a1 [2]; female rats, 450 mg/kg daily, 4-week study, relative to vehicle control): 55.3 ± 13.1
Upregulation of Cyp3a1 mRNA (Cyp3a1 [2]; female rats, 1500 mg/kg daily, 4-week study, relative to vehicle control): 106 ± 34
Upregulation of Cyp3a1 mRNA (Cyp3a1 [2]; female rats, 1500 mg/kg, 4 weeks, vs control): 106 fold
Upregulation of Cyp3a1 mRNA (Cyp3a1 [2]; male rats, 50 mg/kg daily, 4-week study, relative to vehicle control = 1.00): 2.17 ± 0.37
Upregulation of Cyp3a1 mRNA (Cyp3a1 [2]; male rats, 150 mg/kg daily, 4-week study, relative to vehicle control): 3.51 ± 1.36
Upregulation of Cyp3a1 mRNA (Cyp3a1 [2]; male rats, 450 mg/kg daily, 4-week study, relative to vehicle control): 4.87 ± 0.51
Upregulation of Cyp3a1 mRNA (Cyp3a1 [2]; male rats, 1500 mg/kg daily, 4-week study, relative to vehicle control): 9.96 ± 4.18
increase of Cyp3a1 mRNA vs control (Cyp3a1 [2]; male rats, 1500 mg/kg, 4 weeks): about 10 fold
AUC0‐24 h (day 1) ([4]; females, 50 mg/kg daily oral): 726 μg/mL"h
AUC0‐24 h (day 8/28) ([4]; females, 50 mg/kg daily oral): 490 μg/mL"h
AUC0‐24 h (day 1) ([4]; females, 150 mg/kg daily oral): 1160 μg/mL"h
AUC0‐24 h (day 8/28) ([4]; females, 150 mg/kg daily oral): 776 μg/mL"h
AUC0‐24 h (day 1) ([4]; females, 450 mg/kg daily oral): 1590 μg/mL"h
AUC0‐24 h (day 8/28) ([4]; females, 450 mg/kg daily oral): 1280 μg/mL"h
AUC0‐24 h (day 1) ([4]; females, 1500 mg/kg daily oral): 2500 μg/mL"h
AUC0‐24 h (day 8/28) ([4]; females, 1500 mg/kg daily oral): 1590 μg/mL"h
AUC0‐24 h (day 1) ([4]; males, 50 mg/kg daily oral): 213 μg/mL"h
AUC0‐24 h (day 8/28) ([4]; males, 50 mg/kg daily oral): 114 μg/mL"h
AUC0‐24 h (day 1) ([4]; males, 150 mg/kg daily oral): 382 μg/mL"h
AUC0‐24 h (day 8/28) ([4]; males, 150 mg/kg daily oral): 200 μg/mL"h
AUC0‐24 h (day 1) ([4]; males, 450 mg/kg daily oral): 595 μg/mL"h
AUC0‐24 h (day 8/28) ([4]; males, 450 mg/kg daily oral): 327 μg/mL"h
AUC0‐24 h (day 1) ([4]; males, 1500 mg/kg daily oral): 979 μg/mL"h
AUC0‐24 h (day 8/28) ([4]; males, 1500 mg/kg daily oral): 365 μg/mL"h
P450 (total, liver microsomes) (total P450; female rats, macitentan 50 mg/kg daily): 1.05 nmol/mg
P450 (total, liver microsomes) (total P450; female rats, macitentan 150 mg/kg daily): 1.15 nmol/mg
P450 (total, liver microsomes) (total P450; female rats, macitentan 450 mg/kg daily): 1.18 nmol/mg
P450 (total, liver microsomes) (total P450; female rats, macitentan 1500 mg/kg daily): 0.90 nmol/mg
P450 (total, liver microsomes) (total P450; male rats, macitentan 50 mg/kg daily): 1.35 nmol/mg
P450 (total, liver microsomes) (total P450; male rats, macitentan 150 mg/kg daily): 1.41 nmol/mg
P450 (total, liver microsomes) (total P450; male rats, macitentan 450 mg/kg daily): 1.33 nmol/mg
P450 (total, liver microsomes) (total P450; male rats, macitentan 1500 mg/kg daily): 1.45 nmol/mg
Upregulation of Cyp3a2 mRNA (Cyp3a2; 50 mg/kg daily, relative to vehicle control = 1.00): 3.65 ± 1.03
Upregulation of Cyp3a2 mRNA (Cyp3a2; 150 mg/kg daily, relative to vehicle control): 4.53 ± 1.31
Upregulation of Cyp3a2 mRNA (Cyp3a2; 450 mg/kg daily, relative to vehicle control): 5.21 ± 1.33
Upregulation of Cyp3a2 mRNA (Cyp3a2; 1500 mg/kg daily, relative to vehicle control): 6.50 ± 2.40
